Bioassay records: PubChem, several laboratories
Sampled rows, rich in hits. Any-hit rate of the full collection: about 1.3%.
PLCg1 inh: PLC-gamma1 (human) inhibition, primary screen; purified PLC-gamma1, fluorogenic substrate, fluorescence; P19174; inhibition, % at 12.2 µM; AID 720700; 0.84% of 370,000 active
Target sequence (P19174 whole entry, looked up): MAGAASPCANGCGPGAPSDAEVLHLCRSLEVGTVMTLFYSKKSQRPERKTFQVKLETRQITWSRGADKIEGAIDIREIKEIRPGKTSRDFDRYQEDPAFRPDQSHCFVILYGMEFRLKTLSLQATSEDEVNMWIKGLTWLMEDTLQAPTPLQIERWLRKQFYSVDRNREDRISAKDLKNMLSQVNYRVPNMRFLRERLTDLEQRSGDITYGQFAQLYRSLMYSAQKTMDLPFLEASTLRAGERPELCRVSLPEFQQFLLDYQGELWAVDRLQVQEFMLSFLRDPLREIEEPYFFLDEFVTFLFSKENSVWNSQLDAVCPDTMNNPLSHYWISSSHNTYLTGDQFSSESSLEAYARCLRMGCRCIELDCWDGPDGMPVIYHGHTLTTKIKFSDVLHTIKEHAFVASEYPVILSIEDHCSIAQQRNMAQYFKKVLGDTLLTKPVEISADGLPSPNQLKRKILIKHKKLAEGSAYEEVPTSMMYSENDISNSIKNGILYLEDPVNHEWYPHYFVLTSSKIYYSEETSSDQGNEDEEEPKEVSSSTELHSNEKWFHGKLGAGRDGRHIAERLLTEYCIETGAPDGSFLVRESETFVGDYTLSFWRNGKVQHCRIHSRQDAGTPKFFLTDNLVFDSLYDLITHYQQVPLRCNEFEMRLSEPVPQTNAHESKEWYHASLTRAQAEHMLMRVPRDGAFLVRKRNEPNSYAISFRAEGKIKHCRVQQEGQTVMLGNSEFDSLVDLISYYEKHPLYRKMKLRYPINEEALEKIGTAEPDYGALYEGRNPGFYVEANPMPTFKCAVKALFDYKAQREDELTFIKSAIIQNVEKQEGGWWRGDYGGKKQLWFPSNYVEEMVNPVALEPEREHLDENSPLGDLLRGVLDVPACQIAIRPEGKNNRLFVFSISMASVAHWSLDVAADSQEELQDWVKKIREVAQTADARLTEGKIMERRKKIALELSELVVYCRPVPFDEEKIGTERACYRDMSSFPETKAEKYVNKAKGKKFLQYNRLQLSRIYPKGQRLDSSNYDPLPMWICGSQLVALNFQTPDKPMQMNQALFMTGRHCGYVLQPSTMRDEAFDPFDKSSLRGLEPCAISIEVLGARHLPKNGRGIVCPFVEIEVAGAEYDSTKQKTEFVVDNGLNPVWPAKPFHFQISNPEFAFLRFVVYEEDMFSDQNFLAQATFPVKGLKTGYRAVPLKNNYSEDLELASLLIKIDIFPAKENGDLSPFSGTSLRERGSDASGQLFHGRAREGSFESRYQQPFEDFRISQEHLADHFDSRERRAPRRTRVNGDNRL
Arr AP2 block: human beta-arrestin and AP2 interaction inhibition. FITC-arrestin peptide / GST-AP2 beads, flow cytometry; AP2 beta2 appendage carries R879A mutation. inhibition, % at 10 µM. 0.31% of 340,000 active. AID 504490;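 active means inhibition above a set limit, near 3 SD of compounds lacking own fluorescence, cut at about 54% in these data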;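 further: plate controls were DMSO wells for no effect and 5 µM unlabelled arrestin peptide for full effect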
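System: GST-AP2 R879A glutathione beads. Medium: PBS with 0.05% Tween 20 and 0.1% BSA. Also added: FITC-arrestin peptide, 50 nM. Incubation: 12 min plus 1 h, RT. Measured by: high-throughput flow cytometry of beads, ex 488, em 535 nm. Evaluation: percent drop in bead-associated FITC signal.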
PLCb3 inh: PLC-beta3 (human) inhibition, primary screen; Q01970; Purified PLC-beta3, fluorogenic substrate, fluorescence; inhibition, % at 12.2 µM; 0.18% of 370,000 active; in the data active means inhibition above about 11%;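 further: 0% = median of compound wells on plate and 100% = full blocker control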
NTR1 ag: activates human neurotensin receptor 1. NTR1-U2OS beta-arrestin-GFP spot imaging, agonist mode. activation, % at 20 µM. 0.17% of 330,000 active;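 active means activation at or above 40% of the spot to cytoplasm intensity ratio, with at least 20 cells analyzed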;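 further: 0% = DMSO without peptide and 100% = 100 nM NTR1 peptide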
PLCgamma1 ctr: inhibits human PLC-gamma1 in PLC-beta3 counter-screen | shares compounds with PLCg1 inh | purified PLC-gamma1, fluorogenic substrate, fluorescence | inhibition, % at 12.3 µM | 3.1% of 3,300 active | AID 743258
PLCb3 confirm: confirmation of human PLC-beta3 inhibitors | AID 743261 | 1% of 3,300 active | purified PLC-beta3, fluorogenic substrate fluorescence | inhibition, % at 12.3 µM | shares compounds with PLCg1 inh; in the data active means inhibition above about 11%
Starred values were filed as active, the others as inactive; . = no result shown. Unless noted, no stated cut-off is given here; in the data, active means inhibition above about 9.5%; inactive means the rest.

SMILES | PLCg1 inh | Arr AP2 block | PLCb3 inh | NTR1 ag | PLCgamma1 ctr | PLCb3 confirm
Cc1cccc(NCC(=O)N/N=C\c2cccn2C)c1 | 10.8* | -8.9 | -5.9 | 0.6 | -248.9 | -0.9
COc1cc(S(=O)(=O)N2CCOCC2)ccc1NC(=O)c1cc2c(s1)CCC2 | -2.5 | -1.5 | -7.3 | 2.0 | . | .
CC(=O)Oc1cc(C)c(Cl)c2c(OC(C)=O)cc(C(C)=O)c(O)c12 | -59.4 | . | -77.0 | . | . | .
CCOc1ccccc1OCC(=O)NC1CCCCC1 | 11.2* | 12.9 | 4.3 | -0.1 | -3.1 | -0.1
O=C(NCC1COCCO1)C1CCN(S(=O)(=O)c2cccs2)CC1 (stereo not drawn) | 0.3 | . | -1.7 | . | . | .
Cc1cc(=O)n2nc(N3CCCC(C(=O)NCc4ccccc4Br)C3)sc2n1 (stereo not drawn) | 12.5* | 7.8 | -6.6 | 1.5 | -3.1 | 1.2
CCCC(C)C(=O)Nc1cccc(NC(C)=O)c1 (stereo not drawn) | 12.3* | -2.8 | 7.5 | 0.5 | -6.1 | -3.5
CCOCCn1c(CN2CCN(CCO)CC2)nc2c1c(=O)n(C)c(=O)n2C | 11.5* | -4.0 | 0.2 | -2.8 | -0.2 | -2.8
FC(F)(F)c1cccc(Cn2ccc3ccc(-c4ccc5ccn(Cc6cccc(C(F)(F)F)c6)c5c4)cc32)c1 | -38.7 | . | -51.0 | . | . | .
CCOc1ncccc1C(=O)NCCN1C(=O)S/C(=C/c2cccs2)C1=O | 12.8* | 0.9 | 9.1 | 2.2 | -2.1 | 1.6
COc1ccc(/C=N/NC(=O)c2ccc3c(c2)OCCO3)cc1[N+](=O)[O-] | 10.6* | 0.7 | -2.7 | -1.0 | -10.1 | -2.7
COC[C@@H]1CCCN1c1ccc2c(c1)O[C@H]1CCN(C1)S2(=O)=O | -2.8 | . | 3.0 | . | . | .
Cc1cccc(-n2cc(CN(C)Cc3nccn3C)c(-c3cccc(F)c3)n2)c1 | 11.1* | 5.0 | 4.3 | 1.4 | -3.8 | -1.4
COc1cc(NC(=O)Nc2cccc3cccnc23)cc(OC)c1OC | 15.4* | 13.1 | 1.6 | -0.8 | -5.0 | -2.5
Cc1cccc(-c2nnc(SCC(=O)c3ccc(F)cc3)n2C)c1 | 0.1 | . | 2.8 | . | . | .
CCOc1ccc(S(=O)(=O)N2CCC(C(=O)NCc3cccnc3)CC2)cc1 | 12.4* | 0.0 | -2.8 | -0.4 | -2.2 | 0.8
COc1ccccc1C(=O)Nc1ccnn1C1CCN(Cc2ccccc2OCCO)CC1 | -2.1 | -5.7 | -4.9 | 0.3 | . | .
CC(C)C[C@@H](CO)N1Cc2nnn(Cc3ccccc3)c2-c2ccccc2S1(=O)=O | -2.3 | . | 5.3 | . | . | .
COc1ccc(OCCn2cc(/C(N)=N/O)c3ccccc32)cc1 | 9.5 | 3.0 | 10.9* | 1.5 | 8.5 | 1.6
CC(C)(C)OC(=O)NCc1cc(F)ccc1/C=C/S(=O)(=O)NC1CCCC1 | 9.8* | . | 4.4 | . | -2.0 | 2.1
O=C(Cc1ccc(NC(=O)C2CCCN(C(=O)C3CCCC3)C2)cc1)Nc1ccc(C(=O)N2CCOCC2)cc1 (stereo not drawn) | 4.1 | 27.0 | 5.4 | . | . | .
COCCOc1ccc(C(F)(F)F)cc1NC(=O)c1ccccc1 | -3.8 | -4.1 | -2.0 | 0.5 | . | .
CC1=CC(=O)C(C(C)C)=CC1=NC(=O)c1ccc(C)cc1 | 11.4* | -6.0 | 11.0* | -0.3 | -0.4 | 1.6
CC(C)(C)c1cc(-c2ccccc2)n[nH]1 | 10.6* | 2.3 | -1.8 | 2.8 | -1.4 | -0.6
COC(=O)[C@]12C[C@H](CC(=O)NCc3ccc(OC)c(OC)c3)C(=O)N(Cc3cccc4ccccc34)C1=C[C@H](C1CCCC1)O[C@@H]2C | 3.9 | . | 4.2 | . | . | .
C[C@H]1CCCN1c1ccc2c(c1)O[C@H]1CCN(C1)S2(=O)=O | -1.1 | . | -3.0 | . | . | .
O=C(COC(=O)c1cc(-c2cccs2)nn1-c1ccccc1)Nc1cccc([N+](=O)[O-])c1 | 1.4 | 1.6 | -2.3 | 0.2 | . | .
COc1cc(NC(=O)CCCn2c(=S)[nH]c3ccccc3c2=O)cc(OC)c1OC | 8.1 | -8.8 | 4.5 | 3.5 | . | .
CCOCCCNC(=O)C1(O)c2ccccc2NC(=O)N1c1ccc(Cl)c(Cl)c1 (stereo not drawn) | 0.6 | 24.1 | 1.4 | 0.4 | . | .
